Results on 48 compounds are retold here after PubChem BioAssay AID822 (SRMLSC, 2007).

The source made the active and inactive calls.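 How the source made its calls: active means half-maximal effective dose for blocking growth of human endothelial cells at most 100 µM; inactive means the rest.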

One test in a line: growth suppression of umbilical vein endothelial cells – cell-based, HUVEC, ATP luminescence, dose response (AID 822).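 Further: cells exposed to compound for 72 h before the ATP read; 100% = median luminescence of untreated cell-only control wells on each plate.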 The conditions noted are these: HUVEC proliferation, viability ATP luminescence; at 10 µM (top of the series). In a few lines:
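Assay system: HUVEC primary endothelial cells, low passage (≤12); amount: 1250 HUVEC cells seeded per well; buffer or medium: EBM plus 2% FBS; read-out: percent viability relative to median untreated cell signal, EC50 via four-parameter fit; signal: luminescent ATP measurement with CellTiter-Glo reagent; schedule: 72 h exposure, 37 °C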
`COc1cccc(C(=O)Oc2c(CN3CCOCC3)cc(Cl)c3cccnc23)c1`: the viability was 84% (inactive).

Still in this test, the particulars now being: HUVEC proliferation, viability ATP luminescence; at 20 µM (top of the series).
For the compound `Cc1ccc(Cn2c(SCC(=O)Nc3cc(C)on3)nc3ccccc3c2=O)cc1`, the viability was 81.2% (inactive).

For `CC1CCCN(c2oc(-c3cccc4ccccc34)nc2C#N)C1` (stereo not drawn), the viability is 92.1% (inactive).

With `O=C(Cc1sc(-c2ccccc2Cl)nc1-c1ccccc1)Nc1ccc(F)cc1`, the viability was 83.5% (inactive).

Regarding `Cc1cc(Cl)ccc1OCCCC(N)=O`, the viability is 94% (inactive).

As for `CCCC1(CCC)NC(=O)N(CC(=O)Nc2ccccc2OC)C1=O`, the viability was 113% (inactive).

In the case of `CCCS(=O)(=O)N1CCC(C(=O)N2CCC3(CC2)OCCO3)CC1`, the viability is 99.1% (inactive).

Take `O=C(CC1SCCNC1=O)Nc1cc(Cl)cc(Cl)c1` (stereo not drawn): the viability is 96.6% (inactive).

With `COc1ccc(CCn2c(=S)[nH]c3cc(C(=O)NCc4ccco4)ccc3c2=O)cc1OC`, the viability is 102% (inactive).

Regarding `O=C(Oc1ccccc1-c1nnco1)c1ccc(Cl)cc1`, the viability is 105% (inactive).

With `CCOc1ccc(NC(=S)Nc2ccc(C)c([N+](=O)[O-])c2)cc1`, the viability is 88.7% (inactive).

As for `CCC(C)(C)n1nnnc1C(c1cc2cc(C)cc(C)c2[nH]c1=O)N1CCN(Cc2ccc3c(c2)OCO3)CC1` (stereo not drawn), the viability was 80.5% (inactive).

Take `CC1CCCC(NC(=O)C2CCN(S(=O)(=O)N3CCC4(CC3)OCCO4)CC2)C1C` (stereo not drawn): the viability is 93.2% (inactive).

As for `O=C(CCSc1ccc(Cl)cc1)N1CCN(c2ncccn2)CC1`, the viability was 94.5% (inactive).

With `N#CCC(=O)Nc1ncn(Cc2ccccc2Cl)n1`, the viability was 95.8% (inactive).

`CC1=C(C)CS(=O)N(S(=O)(=O)c2ccccc2)C1` (stereo not drawn): the viability was 80.3% (inactive).

Regarding `COc1ccc2[nH]cc(C(=O)CN3CCN(C(=O)c4ccco4)CC3)c2c1`, the viability is 101% (inactive).

Regarding `CSc1nnc2n(-c3ccc(C)cc3)c(=O)c3c4c(sc3n12)COC(C(C)C)C4` (stereo not drawn), the viability was 81.8% (inactive).

For `C=CCn1c(O)c(C2=c3ccccc3=NC2=O)s/c1=N/c1nccs1`, the viability was 85.2% (inactive).

With `Cn1c(=O)c2cc(NCc3ccccc3)nnc2n(C)c1=O`, the viability is 92.6% (inactive).

As for `O=C1CSC(c2ccccn2)N1Cc1cn2ccccc2n1` (stereo not drawn), the viability was 120% (inactive).

For the compound `CC1(C)CC(NC(=O)c2coc(=O)c(Br)c2)CC(C)(C)N1`, the viability was 81% (inactive).

Regarding `Oc1ccc2oc3c(c2c1/C=N/n1cnnc1)CCCC3`, the viability was 88.2% (inactive).

Consider `Cn1c(=O)cc(SCC(=O)NCC2COc3ccccc3O2)c2ccccc21` (stereo not drawn), for which the viability is 98.4% (inactive).

Consider `Cc1ccc(C(C#N)c2ccc(C(=O)c3ccc(F)cc3)cc2)cc1` (stereo not drawn), for which the viability was 84% (inactive).

Regarding `CCn1c(SCC(=O)Nc2cc(C)on2)nc2sc3c(c2c1=O)CCCC3`, the viability was 86.3% (inactive).

For the compound `CC1(C)CC(=O)c2cc(C(=O)NCc3ccco3)c(=O)n(-c3ccc(Cl)cc3)c2C1`, the viability is 97.2% (inactive).

As to `COc1ccc(OC)c(S(=O)(=O)N(C)CC(=O)N2CCN(c3ccc(F)cc3)CC2)c1`, the viability is 100% (inactive).

Consider `Nc1nc2ccccc2n1/N=C/c1ccc(-c2ccccc2)o1`, for which the viability is 90.9% (inactive).

Regarding `O=C1CC(Sc2nnc(-c3ccccc3O)o2)C(=O)N1c1ccccc1` (stereo not drawn), the viability was 93% (inactive).

Take `O=C(Nc1ccc(-c2nc3c(ccc4ccccc43)o2)cc1)c1ccco1`: the viability is 90% (inactive).

`Cc1cc(C(=O)Nc2nc3ccc(S(C)(=O)=O)cc3s2)c(C)o1`: the viability was 82.9% (inactive).

Turning to `COc1cc2c(C(=O)NCc3ccc4c(c3)OCO4)cn(CC(C)C)c(=O)c2cc1OC`, the viability is 82.3% (inactive).

Turning to `CCOC(=O)CNC(=O)C(=O)c1c(O)[nH]c2ccccc12`, the viability is 96.7% (inactive).

In the case of `CCOC(=O)c1c(NC(=O)C2COc3ccccc3O2)sc(C(C)=O)c1C` (stereo not drawn), the viability was 112% (inactive).

Take `Cc1cc(C)n(-c2nc(Nc3ccccc3C)nc(-n3nc(C)cc3C)n2)n1`: the viability was 118% (inactive).

For the compound `CC1=CC(C)(C)Nc2ccc(OC(=O)CN3C(=O)C4CCCCC4C3=O)cc21` (stereo not drawn), the viability was 91% (inactive).

`COc1ccc(NC(=O)CSc2nnc(CNC(=O)COc3ccc(Cl)cc3)o2)c(OC)c1`: the viability is 95.2% (inactive).

In the case of `CCOc1ccc(NS(=O)(=O)c2ccc(OCC(=O)NCCCOC)cc2)cc1`, the viability was 94.4% (inactive).

Take `Cc1sc2nc(SCC(=O)NCc3ccco3)n(CCc3ccccc3)c(=O)c2c1C`: the viability is 91.5% (inactive).

Regarding `CN(C)C(=O)CSc1cccc2cccnc12`, the viability is 84.4% (inactive).

For the compound `CC(C)(C)n1cnc2cc(NS(=O)(=O)c3ccccc3)ccc21`, the viability is 105% (inactive).

For the compound `Cc1ccc(NC(=O)C(C)N2C(=O)c3ccccc3C2=O)cc1` (stereo not drawn), the viability was 90.9% (inactive).

As for `CC(C(=O)N1CCOCC1)N1C(=O)c2ccccc2C1=O` (stereo not drawn), the viability was 105% (inactive).

As to `COc1ccc(OC)c2sc(N3CCCCC3)nc12`, the viability is 88.4% (inactive).

As to `Cc1cc(C(=O)OC(C)C(=O)Nc2cccc(S(=O)(=O)N3CCOCC3)c2)c(C)o1` (stereo not drawn), the viability was 101% (inactive).

Regarding `C=CCn1c(SCC(=O)NC(=O)NCc2ccco2)nc2sc(CC)cc2c1=O`, the viability is 86.9% (inactive).

`CN(CCO)c1cc(Sc2nc3ccccc3s2)c2nonc2c1[N+](=O)[O-]`: the viability was 85.4% (inactive).

By viability is commonly meant a read-out of living cells in per cent, often relative to untreated cells.
